GPR7 antag = GPR7 receptor antagonists, primary screen, cell-based, fluorescence, single concentration; hit rate 1.1% among 290,000; AID 1861, 2009; inhibition, % at 4.4 µM; GPR7-expressing cells, fluorescence antagonist assay; Neuropeptides B/W receptor type 1 (Homo sapiens), P48145; in the data active means inhibition above about 16%, passing the limit was not always enough;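 further: cells stimulated with the agonist NPW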
TAAR1 antagonist = human TAAR1 antagonists, primary screen, Fluo-8 calcium fluorescence, CHO RD-HGA16 cells | antagonist | inhibition, % at 3 µM | hit rate 1.5% among 360,000 | AID 624466, 2012;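 active means inhibition above a per-plate cutoff, the mean inhibition of test compounds on that plate plus 3 SD, cut at about 49% in these data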
Target sequence (Q96RJ0 whole entry, looked up): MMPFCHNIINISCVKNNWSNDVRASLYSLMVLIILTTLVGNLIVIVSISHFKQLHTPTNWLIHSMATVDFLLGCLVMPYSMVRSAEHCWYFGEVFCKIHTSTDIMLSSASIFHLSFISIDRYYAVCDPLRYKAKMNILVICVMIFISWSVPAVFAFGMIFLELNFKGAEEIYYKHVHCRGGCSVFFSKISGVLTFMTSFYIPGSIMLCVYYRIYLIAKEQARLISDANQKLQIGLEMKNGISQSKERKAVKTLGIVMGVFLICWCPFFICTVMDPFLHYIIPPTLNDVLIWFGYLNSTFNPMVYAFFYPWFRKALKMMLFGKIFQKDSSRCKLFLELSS
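System: CHO RD-HGA16 cells bearing hTAAR1. Reagent: EC80 β-phenethylamine stimulus. Schedule: seeding 17-24 h prior, 75-min 37 °C, 30-min RT dye loading. Signal: Fluo-8 intracellular calcium dye fluorescence, real-time kinetic reads. Read-out: % inhibition from peak post-agonist over basal fluorescence ratio. Benchmarks: vehicle wells and EC80 agonist wells. Replicates: n of 1.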
OX1R antag-1 = antagonists of human orexin 1 receptor (OX1R). Orexin/Hypocretin receptor type 1 (Homo sapiens), O43613. OX1R-expressing cells, FRET antagonist read-out. inhibition, % at 6.6 µM. hit rate 1.8% among 330,000. AID 485270, 2010; in the data active means inhibition mostly above about 38%, no sharp cut-off; inactive means mostly below about 40%
Target sequence (O43613 whole entry, looked up): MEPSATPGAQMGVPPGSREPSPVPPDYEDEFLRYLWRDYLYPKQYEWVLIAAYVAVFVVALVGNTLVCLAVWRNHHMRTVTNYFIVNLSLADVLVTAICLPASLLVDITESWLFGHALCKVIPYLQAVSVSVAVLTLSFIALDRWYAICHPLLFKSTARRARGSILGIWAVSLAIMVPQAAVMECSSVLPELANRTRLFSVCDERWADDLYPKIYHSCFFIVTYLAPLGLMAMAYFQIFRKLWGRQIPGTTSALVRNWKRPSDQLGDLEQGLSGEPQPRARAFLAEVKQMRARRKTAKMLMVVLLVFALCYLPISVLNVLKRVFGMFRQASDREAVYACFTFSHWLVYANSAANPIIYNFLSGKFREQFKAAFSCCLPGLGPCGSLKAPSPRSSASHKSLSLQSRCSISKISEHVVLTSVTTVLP
CHO parental Ca = ATP-evoked calcium signal inhibitors, parental CHO, primary screen, counter-screen for OX1R antagonist project, cell-based, fluorescence, Fluo-8 calcium dye. parental CHO-K1, ATP-induced calcium, Fluo-8 fluorescence. inhibition, % at 5.6 µM. hit rate 0.63% among 330,000;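 active means inhibition above that plate's mean sample inhibition plus 3 SD, cut at about 26% in these data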
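Material: Parental CHO cells | Reagent: ATP | Compound dosing: Single nominal dose of 5.6 µM per compound | Detection: Intracellular calcium via Fluo-8 no-wash fluorescent dye | Read-out: % inhibition of ATP-induced calcium mobilization | Benchmarks: Low control ATP plus DMSO, high control DMSO only | Replicates: Singlicate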
TAAR1 ag = human TAAR1 agonists, primary screen, Fluo-8 calcium fluorescence, CHO RD-HGA16 cells. AID 624467, 2012. vehicle wells 0%, saturating PEA agonist 100%. hit rate 0.99% among 360,000. activation, % at 3 µM;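 active means activation above the mean activation of all test compounds in the run plus 3 SD, cut at about 38% in these data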
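Repeats: no replicates (n 1) | Material: CHO-derived RD-HGA16 cells with stable Gα16 and human TAAR1 | Technique: Kinetic Fluo-8 calcium fluorescence | Schedule: 17-24 h seeding, 75 min 37 °C dye, 30 min RT | Evaluation: % activation from peak over basal fluorescence ratio, DMSO-to-PEA scaled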
OX1R antag-2 = OX1R (HCRTR1) antagonists, primary screen, fluorescence, CHO/OX1R cells, Fluo-8 calcium, orexin A; Orexin/Hypocretin receptor type 1 (Homo sapiens), O43613; Fluo-8 calcium fluorescence; inhibition, % at 5 µM; hit rate 0.43% among 330,000; AID 434989, 2010;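 active means inhibition above its plate's threshold, mean inhibition of all tested compounds on the plate plus 3 SD, cut at about 37% in these data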
TAAR1 ag conf = human TAAR1 agonists, retest of hits, confirmation, Fluo-8 calcium fluorescence, CHO RD-HGA16 cells. AID 651783, 2012. activation, % at 3 µM. shares compounds with TAAR1 ag. scaled: DMSO 0%, maximal phenethylamine 100%. hit rate 82% among 2,400;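 active means activation above a cutoff set at the run's mean compound activation plus 3 SD, cut at about 39% in these data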
Ga16 ag counter = nonselective calcium mobilization agonists, CHO-Ga16 cells, counter-screen for hTAAR1 agonist project, cell-based, fluorescence, CHO-Ga16 parental line. AID 651787, 2012. activation, % at 3 µM. hit rate 50% among 2,400. shares compounds with TAAR1 ag. Fluo-8 calcium fluorescence; normalized to maximal ATP response, DMSO zero;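 active means activation above the run cutoff, the mean activation over all tested wells plus 3 SD, cut at about 12% in these data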
TAAR1 desensitize = TAAR1 desensitization by agonist hits, confirmation, counter-screen for TAAR1 agonist project, cell-based, fluorescence, tachyphylaxis | shares compounds with TAAR1 ag | CHO RD-HGA16 hTAAR1, Fluo-8 calcium, beta-PEA response inhibition | inhibition, % at 3 µM | hit rate 46% among 2,400;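 active means inhibition above the run cutoff, the mean inhibition of all test compounds plus 3 SD, cut at about 49% in these data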;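 further: beta-PEA stimulus applied at its EC80; loss of beta-PEA calcium signal after compound pretreatment read as receptor desensitization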
Ga16 antag count = inhibition of ATP-evoked calcium response in CHO-Ga16 cells, counter-screen for TAAR1 agonist project, cell-based, fluorescence; shares compounds with TAAR1 ag; CHO-Ga16 ATP-induced calcium, Fluo-8 fluorescence; inhibition, % at 3 µM; hit rate 39% among 2,400; AID 651952, 2012;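 active means inhibition above the plate's mean compound inhibition plus 3 SD, computed per plate, cut at about 22% in these data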
Of the large screens only hits and unclear results are named; the others gave an inactive call (follow-up assays come after a bar, where shown). Sampled rows, rich in hits. Any-hit rate of the full collection: about 4.5%.

COc1ccc(N/N=C/c2c(C(=O)O)ccc3ccccc23)cc1	TAAR1 ag 62 | TAAR1 ag conf 62 | Ga16 ag counter 13 | TAAR1 desensitize inactive | Ga16 antag count inactive
O=C(NCCc1cccs1)c1ccc(Cl)cc1	TAAR1 ag 79 | TAAR1 ag conf 84 | Ga16 ag counter inactive | TAAR1 desensitize 76 | Ga16 antag count inactive
Cc1cc(C)c(NC(=O)C2CC(=O)N(C3CCCC3)C2)c(C)c1 (stereo not drawn)	none (no result: GPR7 antag)
O=C(O)C1CCCCC1C(=O)NCCc1cccc(Cl)c1 (stereo not drawn)	TAAR1 antagonist 68.4, TAAR1 ag 89.8 | TAAR1 ag conf 87.9 | Ga16 ag counter inactive | TAAR1 desensitize 69.5 | Ga16 antag count inactive
O=C(Nc1cccc(-c2ccc(N3CCOCC3)nn2)c1)c1ccc(F)cc1F	none (no result: GPR7 antag)
CCOC(=O)Cn1c(=O)oc2cc(S(=O)(=O)NCCc3ccc(C)cc3)ccc21	none
COc1ccc(NC(=O)CN(C)S(=O)(=O)c2ccc(Cl)cc2)cc1Cl	none
Cc1cc(/C=C2\C(=N)N3N=C(c4ccco4)SC3=NC2=O)c(C)n1Cc1ccccc1	TAAR1 antagonist 103.0, CHO parental Ca 41.3, TAAR1 ag 130.1, OX1R antag-2 103.8 | TAAR1 ag conf 107.3 | Ga16 ag counter 79.2 | TAAR1 desensitize 104.2 | Ga16 antag count 90.8
CCOc1ccc(NC(=O)C2CCN(C(=O)C3CC(=O)N(c4ccc(C)cc4)C3)CC2)cc1 (stereo not drawn)	none
C/C(=N\NC(=O)c1nnn(-c2nonc2N)c1-c1ccccc1)c1ccco1	TAAR1 ag 106.4 (no result: OX1R antag-1, CHO parental Ca, OX1R antag-2) | TAAR1 ag conf 120.1 | Ga16 ag counter 86.7 | TAAR1 desensitize inactive | Ga16 antag count inactive
COc1cc(=O)oc(C=O)c1C	none (no result: GPR7 antag, OX1R antag-1, CHO parental Ca, OX1R antag-2)
CN(C)CCCN(C(=O)c1ccc(S(=O)(=O)N2CCc3ccccc3C2)cc1)c1nc2c(F)cccc2s1	none
COc1ccc(CCNC2=NCCS2)cc1	TAAR1 ag 59 | TAAR1 ag conf 62 | Ga16 ag counter inactive | TAAR1 desensitize inactive | Ga16 antag count inactive
Cc1ccccc1S(=O)(=O)N1[C@@H](c2ccc(Cl)cc2)C(C(=O)O)=CC[C@H]1c1ccc(Cl)cc1	none (no result: GPR7 antag)
O=C(Cc1cccc(C(F)(F)F)c1)OCN1C(=O)c2ccccc2C1=O	none
O=S1(=O)CC(N2CCCC2)CN1CCc1ccccc1 (stereo not drawn)	TAAR1 ag 56.2 (no result: GPR7 antag, OX1R antag-1, CHO parental Ca, OX1R antag-2) | TAAR1 ag conf 45.0 | Ga16 ag counter inactive | TAAR1 desensitize inactive | Ga16 antag count inactive
Cc1ccc(NS(=O)(=O)c2ccc(C(=O)NCC(c3ccco3)N3CCCCC3)cc2)cc1 (stereo not drawn)	TAAR1 antagonist 63.1, TAAR1 ag 90.7 (no result: GPR7 antag) | TAAR1 ag conf 72.6 | Ga16 ag counter 32.8 | TAAR1 desensitize inactive | Ga16 antag count 28.3
Oc1ccc(CN2CCc3ccccc3C2)c2cccnc12	TAAR1 antagonist 62, TAAR1 ag 81 | TAAR1 ag conf 77 | Ga16 ag counter inactive | TAAR1 desensitize inactive | Ga16 antag count inactive
Cc1ccc(NS(=O)(=O)c2ccc(C(=O)NCc3ccncc3)cc2)cc1	TAAR1 ag 69.2 (no result: GPR7 antag) | TAAR1 ag conf 60.6 | Ga16 ag counter 25.3 | TAAR1 desensitize inactive | Ga16 antag count 31.9
CCCn1c(=O)c(C(=O)NNC(=O)c2ccccc2Cl)c(O)c2ccccc21	TAAR1 antagonist 54.6, TAAR1 ag 112.0 | TAAR1 ag conf 71.9 | Ga16 ag counter 64.8 | TAAR1 desensitize inactive | Ga16 antag count 25.8
O[C@@H](c1cc(C(F)(F)F)nc2c(C(F)(F)F)cccc12)[C@H]1CCCCN1	TAAR1 ag 45 (no result: GPR7 antag) | TAAR1 ag conf 51 | Ga16 ag counter 24 | TAAR1 desensitize inactive | Ga16 antag count 37
COc1cccc(C(c2sc3ncnn3c2O)N2CCc3ccccc3C2)c1 (stereo not drawn)	TAAR1 ag 73.0 | TAAR1 ag conf 81.8 | Ga16 ag counter inactive | TAAR1 desensitize inactive | Ga16 antag count inactive
O=C(O)C1C2C=CC(O2)C1C(=O)NC1CCCc2ccccc21 (stereo not drawn)	TAAR1 ag 55 | TAAR1 ag conf 49 | Ga16 ag counter inactive | TAAR1 desensitize inactive | Ga16 antag count inactive
O=c1cc(N/N=C/c2ccccc2)[nH]c(=O)[nH]1	TAAR1 ag 57.6 (no result: GPR7 antag) | TAAR1 ag conf 83.9 | Ga16 ag counter 14.9 | TAAR1 desensitize 90.0 | Ga16 antag count inactive
O=c1ccc2ccc(OCc3nnc(-c4ccccc4Br)o3)cc2o1	none
CCC1=NN2C(=N)/C(=C/c3cc(C)n(Cc4ccccc4)c3C)C(=O)N=C2S1	TAAR1 antagonist 90.8, CHO parental Ca 69.9, TAAR1 ag 104.0, OX1R antag-2 96.6 | TAAR1 ag conf 104.4 | Ga16 ag counter 71.8 | TAAR1 desensitize 94.6 | Ga16 antag count 76.9
CC(C)c1[nH]nc2c1C(c1cccc(C(F)(F)F)c1)NC2=O (stereo not drawn)	none (no result: GPR7 antag, OX1R antag-1, CHO parental Ca, OX1R antag-2)
Nc1nc(Nc2ccccc2)sc1C(=O)c1ccccc1	TAAR1 ag 67.9 | TAAR1 ag conf 50.2 | Ga16 ag counter 23.4 | TAAR1 desensitize inactive | Ga16 antag count inactive
COC(=O)C1=C(C)N(Cc2ccccc2C(F)(F)F)C(=NCc2ccc3c(c2)OCO3)NC1c1ccccc1C(F)(F)F (stereo not drawn)	none (no result: GPR7 antag, OX1R antag-1, CHO parental Ca, OX1R antag-2)
Cc1ccc(C2c3c(n[nH]c3C)C(=O)N2Cc2ccccc2)cc1 (stereo not drawn)	none (no result: GPR7 antag, OX1R antag-1, CHO parental Ca, OX1R antag-2)
CC(C)c1ccc2nc(SCC(=O)NCC3CCCO3)c(C#N)cc2c1 (stereo not drawn)	none
O=C(N/C(=C/c1ccc(F)cc1)C(=O)N1CCOCC1)c1ccco1	none (no result: GPR7 antag, OX1R antag-1, CHO parental Ca, OX1R antag-2)
